Platelet DG rel: inhibitors of platelet dense granule secretion, primary screen, cell-based, MLPCN, human platelets | AID 1663, 2009 | human platelet-rich plasma, SFLLRN dense granule ATP release, luminescence | inhibition, %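 (compounds screened at 7.5 µM in platelet-rich plasma)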 | actives 0.22% (n = 300,000);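 active means mean replicate score, as percent of positive control, at or above 50; inconclusive means mean below 50 but at least one replicate at or above 50; inactive means mean and every replicate below 50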
VLA-4 inh: inhibition in human VLA-4 binding assay, primary screen, VLA-4 allosteric modulator project, MLPCN library, flow cytometry, VLA-4 expressing cells | Integrin alpha-4 (Homo sapiens), P13612 | ligand binding flow cytometry | inhibition, % (about 7 µM as worked out from the volumes in the protocol) | actives 0.2% (n = 330,000) | AID 2557, 2010; in the data active means inhibition above about 50%
Myeloid diff 2: induction of myeloid progenitor differentiation, primary screen, cell-based, flow cytometry, MLPCN library; ER-HoxA9 myeloid progenitors, lysozyme-GFP differentiation; calls only at 10 µM; actives 1% (n = 360,000); AID 624256, 2012;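 active means normalized GFP-positive differentiation at or above the plate's own cutoff, the solvent-only control mean plus 3 SD; inconclusive means no clear call, values can overlap the other calls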;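 further: cells exposed to compound for four days before flow analysis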
SENP1 FRET inh: human SENP1 catalytic domain inhibitors, primary screen, biochemical, FRET, uHTS; Sentrin-specific protease 1 (Homo sapiens), Q9P0U3; recombinant SENP1 catalytic domain, CyPet-SUMO1-YPet FRET cleavage; inhibition, % at 10 µM; actives 0.21% (n = 360,000); AID 624204, 2012;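 active means inhibition at least 30% at 10 µM, raw YFP signal under a set limit, fluorescence ratio 0.5 to 1.5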;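 further: 0% = enzyme with DMSO and 100% = no enzyme wells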
Target sequence (Q9P0U3 419-644 limits assumed): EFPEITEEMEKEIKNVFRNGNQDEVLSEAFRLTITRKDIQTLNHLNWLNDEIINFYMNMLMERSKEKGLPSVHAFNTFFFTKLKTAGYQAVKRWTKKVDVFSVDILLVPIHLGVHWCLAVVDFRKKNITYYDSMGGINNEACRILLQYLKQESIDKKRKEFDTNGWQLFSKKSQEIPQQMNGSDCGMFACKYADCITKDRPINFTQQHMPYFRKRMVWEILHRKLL
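System: Recombinant human SENP1 catalytic domain, His6-tagged | Incubation: Enzyme reaction for 50 min at room temperature, dark | Medium: Tris pH 8 with BME, BSA, NP40 and catalase | Also added: 25 nM SUMO1 FRET substrate | Compound: 10 µM single point, 0.5% DMSO | Measured by: FRET fluorescence in CFP and YFP emission channels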
Myeloid diff CP1: inducers of myeloid progenitor differentiation, confirmation, cell-based, GFP/Mac1 flow cytometry, cherry pick 01; actives 2% (n = 2,300); ER-HoxA9 myeloid progenitors, GFP/Mac1 double-positive flow; calls only; shares compounds with Myeloid diff 2;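 active means share of green or green-and-red cells above 9 and 9% in run 1 or 4 and 3% in run 2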
GFP autofluor: compound fluorescence in myeloid differentiation counter-screen. shares compounds with Myeloid diff 2. ER-HoxA9 myeloid progenitors, no estrogen, GFP autofluorescence flow cytometry; vehicle wells 0%, positive control 100%. fluorescence response, % (no concentration beside the values). AID 651707. actives 7.4% (n = 2,300);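 active means over 5% cells positive for green fluorescent reporter, or over 2% positive for both it and APC stain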;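 further: range taken on the double positive population between DMSO and positive control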
Active calls of the source: *; i = inactive; ? = inconclusive; · = not tested or not shown; + = active, no number. In the library only some 1.5% were active in any assay of this set; here they are far more common.

SMILES | Platelet DG rel | VLA-4 inh | Myeloid diff 2 | SENP1 FRET inh | Myeloid diff CP1 | GFP autofluor
CS(=O)(=O)c1nc(S(=O)(=O)c2ccc(Cl)cc2)c(N2CCC3(CC2)OCCO3)s1 | 7 | 6 | i | 1 | · | ·
OCC[C@@H]1C[C@H](O)[C@@H](O)[C@]2(CCCc3ccccc3O2)O1 | 4 | 8 | i | 3 | · | ·
C/C(Cc1ccccc1)=N\NC(=O)CNC(=O)c1ccc(Br)cc1 | -1 | 2 | + | 1 | i | 1
COc1ccc(/C=C/c2cccc[n+]2C)c(O)c1 | 2 | -17 | i | -3 | + | 1
Cn1c2ccccc2c(=O)c2ccc(NCc3ccc4c(c3)OCO4)cc21 | · | · | + | -31 | i | 2
Cc1ccc(S(=O)(=O)N2CCN(Cc3ccccn3)CC2)cc1 | -9 | -2 | i | -2 | · | ·
COc1cc(/C=C2\SC(=S)N(Nc3ccccc3)C2=O)ccc1O | 8 | -190 | i | 50 | · | ·
C(=C\c1ccccn1)/c1ccccn1 | -8 | -1 | i | 1 | i | 0
CCOc1ccc2nc(SCC(=O)NNC(=O)c3ccco3)c(C)cc2c1 | 0 | -2 | i | 2 | · | ·
CC(C)c1ccc(C(=O)COC(=O)C(O)c2ccccc2)cc1 (stereo not given) | · | -4 | i | 3 | · | ·
CC(C)COC(=O)c1ccc2c(c1O)C(=O)c1ccccc1C2=O | 10 | -44 | i | 8 | i | 6.1*
Cc1occc1C(=O)N/N=C/C(Br)=C/c1ccccc1 | 5 | 6 | + | 2 | i | 0
N=c1oc2cc(O)ccc2cc1C(=O)Nc1ccc(Cl)cc1 | -5 | 22 | i | -21 | · | ·
CCN(C(=O)COC(=O)c1oc2ccc(OC)cc2c1C)C1CCCCC1 | -7 | 12 | i | -3 | · | ·
O=C(NCCc1ccccc1)c1ccccc1NS(=O)(=O)N1CCCC1 | -9 | -14 | i | 1 | i | 0
CC(SCCc1ccccn1)C(=O)O (stereo not given) | -1 | 12 | i | 0 | i | 0
O=C(Nc1ccncc1)c1ccc(Cl)c(S(=O)(=O)N2CCc3ccccc32)c1 | 6 | 45 | i | 1 | i | 1
Cc1cccn2c(=O)c(/C=C3\SC(=S)NC3=O)c(NCCCN3CCOCC3)nc12 | -4 | -26 | + | -36 | i | 1
CC(=O)C1C(c2ccc(F)c(F)c2)NC(=O)NC1(O)C(F)(F)F (stereo not given) | 3 | 5 | i | 1 | i | 0
Cc1cc(O)ccc1Nc1nc(-c2cccnc2)cs1 | -4 | -3 | i | 2 | · | ·
CC(=O)NC(Cc1c[nH]c2ccccc12)C(=O)OCC(=O)N1CCCCCC1 (stereo not given) | 17 | 7 | i | 1 | · | ·
O=C(NCc1ccccc1)c1cc[n+](Cc2ccccc2)cc1 | -3 | 1 | i | 1 | · | ·
CC1(C)CC(=O)C=C(C#CC2(O)CCCCC2)C1 | · | · | ? | 0 | i | 0
COc1cc(NC(=O)CN2CCN(C(=O)c3ccco3)CC2)c(C)cc1[N+](=O)[O-] | · | · | i | 1 | · | ·
CC(=O)Nc1ccc(NC(=O)C(C)O/N=C/c2cccc([N+](=O)[O-])c2)cc1 (stereo not given) | 2 | 5 | i | 1 | i | 0
SMILES | Platelet DG rel | VLA-4 inh | Myeloid diff 2 | SENP1 FRET inh | Myeloid diff CP1 | GFP autofluor
Cc1ccc(N)c(C(O)(C(F)(F)F)C(F)(F)F)c1 | -11 | -3 | i | -8 | · | ·
Cc1ccc(Nc2c(-c3ccccn3)nc3cc(C)ccn23)cc1 | 5 | 2 | i | 0 | i | 0
Cn1c(N)nc2nc[nH]c2c1=S | · | · | i | 1 | i | 0
CC(=O)Cc1cc(=O)c2c(C)cc(O)c(C3OC(CO)C(O)C(O)C3O)c2o1 (stereo not given) | -2 | 21 | i | -5 | i | 0
O=C(O)c1ccc(-n2cccc2/C=C2/NC(=O)N(c3cccc(Cl)c3)C2=O)cc1 | · | · | + | -22 | i | 0
COc1cccc(OC(C)c2ccnc3nc(/N=C/N(C)C)nn23)c1 (stereo not given) | 2 | 4 | i | 1 | i | 1
Cc1ccccc1NC(=O)COC(=O)c1ccc(S(C)(=O)=O)c([N+](=O)[O-])c1 | -9 | 9 | i | 3 | · | ·
Cc1ccc(C(=O)N2CCC(C(=O)c3ccc(F)cc3)CC2)cc1 | · | · | i | 1 | · | ·
O=C(NC1CCCCCCC1)C1CCN(c2nc3ccccc3o2)CC1 | 2 | 7 | i | -8 | i | 1
CC(NC(=O)c1ccco1)C(=O)N1CCCCC1 (stereo not given) | -6 | 9 | i | 0 | · | ·
CN1CCN(CC(O)COc2ccc(OCC(O)CN3CCN(C)CC3)cc2)CC1 (stereo not given) | -1 | 16 | i | 2 | · | ·
Nc1ccccc1C(=O)NNC1=C(C(=O)C(F)(F)F)CCC1 | -3 | 3 | + | 2 | i | 2
COc1cc2c3nnc(-c4ccccc4)c-3cn(Cc3ccc(F)cc3)c2cc1OC | 4 | -2 | i | -30 | · | ·
CCN(CC(=O)NCc1ccc(Cl)cc1)C(=O)CSc1cc(C)ccc1C | 1 | 12 | i | 2 | · | ·
CCOc1ccc(CCNC(=O)COC(=O)c2ccc(Br)o2)cc1OCC | -22 | -8 | i | 1 | · | ·
CC(=O)N1CCc2c(sc(NC(=O)c3ccc([N+](=O)[O-])o3)c2C#N)C1 | 5 | · | + | -32 | i | 0
CNC(=S)N(CCc1c(C)[nH]c2ccccc12)Cc1cc(OC)c(OC)c(OC)c1 | -22 | 1 | i | 3 | · | ·
Cc1ccc([N+](=O)[O-])cc1S(=O)(=O)Nc1ccc(C(=O)N(C)C)cc1 | 0 | 2 | i | 2 | · | ·
O=C(O)c1ccc(Cl)c(S(=O)(=O)Nc2ccc(OCc3ccccc3)cc2)c1 | -9 | -9 | i | 1 | i | 0
Cc1ccc(C(=O)CSc2nnc(-c3cccnc3)n2N)cc1 | 10 | 4 | i | 2 | i | 0
COc1ccc(N2CCN(S(=O)(=O)c3c(C(=O)N4CCOCC4)c(C)n(C)c3C)CC2)cc1 | 6 | -3 | i | 1 | · | ·
COc1ccc(-n2nnnc2SCC(=O)Nc2nnc(C)s2)cc1 | -1 | 8 | + | -2 | i | 1
CC1(C)Cc2c(cnn2-c2cccc(F)c2)C(NC(=O)Cn2cccn2)C1 (stereo not given) | -7 | 7 | i | 2 | · | ·
Cc1cc(C)nc(SSc2nc(C)cc(C)n2)n1 | -2 | -5 | · | 0 | · | ·
Cc1ccc(C2C(C(=O)c3cc4ccccc4o3)=C(O)C(=O)N2CCN(C)C)o1 (stereo not given) | · | · | i | -12 | · | ·
c1ccc(Cc2nn3c(Cn4nnc5ccccc54)nnc3s2)cc1 | 4 | -7 | i | 0 | i | 0
COc1ccccc1C(CCNCc1ccc(N(C)C)cc1)c1ccc(OC(C)C)cc1 (stereo not given) | 6 | 2 | i | 2 | i | 0

Screening data deposited in PubChem BioAssay by several laboratories.
